Mdm2-MdmX inh: inhibitors of human Mdm2/MdmX interaction; O15151+Q00987; SaOS-2 split-luciferase Mdm2/MdmX complementation, luminescence; inhibition, % at 8 µM; 330,000 tested, 3% active;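 active = inhibition of at least 50% at 8 µM in the primary screen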
Target sequence (O15151 whole entry, looked up): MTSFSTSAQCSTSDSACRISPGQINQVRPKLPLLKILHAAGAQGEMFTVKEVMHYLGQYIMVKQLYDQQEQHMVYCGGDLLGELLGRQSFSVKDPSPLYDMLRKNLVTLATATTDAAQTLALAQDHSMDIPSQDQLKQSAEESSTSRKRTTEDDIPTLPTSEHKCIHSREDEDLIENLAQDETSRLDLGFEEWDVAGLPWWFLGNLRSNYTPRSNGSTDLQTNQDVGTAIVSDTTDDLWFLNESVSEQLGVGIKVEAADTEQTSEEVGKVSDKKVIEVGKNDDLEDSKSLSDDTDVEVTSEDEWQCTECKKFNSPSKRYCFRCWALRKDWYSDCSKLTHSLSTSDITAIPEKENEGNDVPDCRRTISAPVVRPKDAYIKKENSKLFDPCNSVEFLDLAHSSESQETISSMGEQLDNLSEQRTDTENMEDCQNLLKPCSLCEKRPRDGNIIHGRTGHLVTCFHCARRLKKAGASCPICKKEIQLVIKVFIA
Target sequence (Q00987 whole entry, looked up): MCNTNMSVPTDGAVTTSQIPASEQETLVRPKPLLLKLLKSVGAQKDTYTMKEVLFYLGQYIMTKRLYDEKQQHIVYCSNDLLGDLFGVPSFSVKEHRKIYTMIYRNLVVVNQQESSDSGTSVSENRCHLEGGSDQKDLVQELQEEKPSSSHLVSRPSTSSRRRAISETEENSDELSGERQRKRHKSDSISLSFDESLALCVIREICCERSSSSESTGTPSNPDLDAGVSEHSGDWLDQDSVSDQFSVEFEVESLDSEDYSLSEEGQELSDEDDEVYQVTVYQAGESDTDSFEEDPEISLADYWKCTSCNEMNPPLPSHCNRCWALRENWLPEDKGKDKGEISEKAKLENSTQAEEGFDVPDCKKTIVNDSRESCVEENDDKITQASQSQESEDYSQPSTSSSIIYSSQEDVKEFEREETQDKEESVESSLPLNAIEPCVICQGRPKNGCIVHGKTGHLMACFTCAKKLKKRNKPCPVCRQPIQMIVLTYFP
T cruzi inh: T. cruzi replication inhibition. inhibition, % (test concentration not listed). T. cruzi beta-gal in NIH3T3, luminescence, 90 h. AID 1885. 300,000 tested, 1.4% active;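 active = mean inhibition across valid replicates above about 55%, limit read from the data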;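 also: signal also drops with host cell toxicity which is not excluded here; higher percent means less beta-gal luminescence so fewer parasites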
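assay system = mouse NIH/3T3 fibroblasts infected with β-gal-expressing T. cruzi Tulahuen C4 | input = 5,000 NIH/3T3 host cells per well | buffer or medium = DMEM plus 2% FBS | timing = 3 h host attachment, then at least 90 h co-culture | measured by = GalScreen luminescence, 60 min | evaluation = luminescence reflecting intracellular parasite burden, expressed as percent inhibition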
CSC inhib: blocks cancer stem cells. inhibition, % at 7.5 µM. cancer stem cell-like cells viability, luminescence. 300,000 tested, 1.1% active. AID 2717; in the data active = inhibition above about 75%; tested in HMLE shEcad cells
Beta apoptosis: blocks beta cell apoptosis; AID 435005; protection from apoptosis, % (no concentration beside the values); 300,000 tested, 0.8% active; INS-1E cytokine-induced death, ATP luminescence, 48 h; percent of positive-control rescue, neutral wells zero;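 active = Every replicate reaches about 75%, or at least half do and their mean reaches it too, limit read from the data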;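 also: higher means more ATP so stronger rescue from cytokine killing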
SKKanGAS inh: blocks kanamycin growth of S. pyogenes SKKanGAS strain; BacTiter-Glo, 6 h; inhibition, % at 7.5 µM; 300,000 tested, 1.3% active; AID 1662;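 active = mean replicate score, as percent of positive control median, at least 50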;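 also: strain carries kanamycin resistance gene driven by streptokinase promoter and grows in 40 µg/ml kanamycin; loss of luminescence reflects streptokinase promoter inhibition or plain growth inhibition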
L major viab: Leishmania major promastigote growth inhibition. Leishmania major promastigotes, resazurin fluorescence viability. 200,000 tested, 9% active. inhibition, % at 10 µM; in the data active = inhibition above about 50%;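 also: promastigotes grown with compound for 44 hours at 28 °C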
Mdm2-MdmX conf: human Mdm2/MdmX binding inhibition, confirmed; AID 489028; 10,000 tested, 55% active; shares compounds with Mdm2-MdmX inh; inhibition, % at 8 µM; luminescent assay; in the data active = inhibition above about 40%
Full FLuc ctr: inhibits full-length luciferase, flagging false Mdm2/MdmX hits; shares compounds with Mdm2-MdmX inh; 6,200 tested, 77% active; inhibition, % at 8 µM; AID 504607; SaOS-2 full-length luciferase counterscreen, luminescence;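 active = mean inhibition at 8 µM reaching about 37%, which flags the compound as non-specific, limit read from the data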;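 also: p53-null SaOS-2 cells with luciferase driven by a doxycycline-inducible promoter; compound on cells about two nights before reading with doxycycline added after day one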
Numbers stand for hits; n = inactive; u = inconclusive; x = no result given. Sampled rows, rich in hits. Any-hit rate of the full collection: about 9.4%.

SMILES | Mdm2-MdmX inh | T cruzi inh | CSC inhib | Beta apoptosis | SKKanGAS inh | L major viab | Mdm2-MdmX conf | others
CC(=O)NC(c1cc(F)c2cccnc2c1O)C1CC1 (centres undefined) | n | x | n | n | x | x | x
Cc1nn(CCC(=O)NCc2ccc(OC(C)C)cc2)c(=O)c2nn(-c3ccccc3)c(C)c12 | n | n | n | n | n | x | x
O=C(CCS(=O)(=O)c1ccc(Cl)cc1)Nc1nc(-c2cccnc2)cs1 | 70.4 | n | n | x | n | x | n | Full FLuc ctr=71.9
CCOC(=O)c1[nH]cnc1C(=O)Nc1ccc([N+](=O)[O-])cc1 | n | n | n | n | n | x | x
O=C(N/N=C/c1ccccn1)c1ccc(NC(=O)c2ccccc2Cl)cc1 | n | n | n | x | n | x | x
N/C(=N\OC(=O)C12CC3CC(CC(C3)C1)C2)c1ccccc1 | 54.4 | n | n | n | n | n | n
COc1ccc(-c2nc(Cn3c(SCc4ccc(C)cc4)nc4ccncc43)c(C)o2)cc1OC | n | n | n | n | n | n | x
COc1ccc(NS(=O)(=O)c2ccc(N3CCOCC3)c(NC(=O)c3cccc(F)c3)c2)cc1 | n | n | n | n | n | n | x
Cc1cc(NC(=O)CCCSc2nc(-c3ccco3)cc(C(F)(F)F)n2)n(-c2ccccc2)n1 | n | n | n | n | n | n | x
Cc1ccc(NC(=O)CC2S/C(=N/N=C/C=C/c3ccccc3)NC2=O)cc1Cl (centres undefined) | 54.0 | n | n | n | n | n | n
N#Cc1c2ccc([N+](=O)[O-])cc2[n+]([O-])n1-c1ccccc1 | 77.3 | x | x | 101.4 | x | x | n
CC1(c2ccc3ccccc3c2)NC(=O)N(CC(=O)N2CCN(c3ccccc3O)CC2)C1=O (centres undefined) | n | n | x | n | n | x | x
COC(=O)c1ccccc1NC(=O)CSc1ncn[nH]1 | n | n | n | n | n | x | x
CCCCN=C1SC(C(=O)Nc2sc3c(c2C(=O)OC)CCC3)C(N)=C1C(=O)N1CCOCC1 (centres undefined) | 66 | n | n | n | n | x | n
COc1ccc(-c2nn(-c3ccccc3)cc2C(=O)NC(=S)Nc2cc(Cl)ccc2Cl)cc1 | 74 | n | n | n | n | x | 43 | Full FLuc ctr=51
Cc1c(C(=O)OCCOC(C)C)[nH]c2c1C(=O)CC(c1ccco1)C2 (centres undefined) | 64 | n | n | n | n | n | 48 | Full FLuc ctr=86
Cc1ccccc1CSc1nc2[nH]ncc2c(=O)[nH]1 | n | n | n | n | n | n | x
CN(C)c1nc(/C=C(\C#N)C(N)=O)c(Cl)n1-c1ccc(F)cc1 | n | n | n | n | n | n | x
CCCCc1nnc(NC(=O)CCS(=O)(=O)c2ccc(C)cc2)s1 | 57 | x | n | n | x | x | n
CCN1CCN(C(c2ccc(C(F)(F)F)cc2)c2ccc3cccnc3c2O)CC1 (centres undefined) | 73.9 | n | 104.5 | 86.4 | 99.8 | x | 77.8 | Full FLuc ctr=n
Cc1ccc(CNC(=O)Nc2ccc(F)cc2)n1C | x | n | n | n | n | x | x
COc1ccc(-c2c([C@H]3[C@H]4C=CC[C@@H](C)[C@@H]4C(=O)N3Cc3ccccc3)ccc3ccccc23)cc1 | 69 | n | n | 107 | n | x | n
CCc1ccc(NC(=O)c2ccc3c(c2)C(=O)N(CCOC)C3Nc2ccc(CC)cc2)cc1 (centres undefined) | 81 | n | n | n | n | n | 40 | Full FLuc ctr=99
Cc1cc(C)c2nc(C)cc(N/N=C/c3ccc(O)cc3)c2c1 | 98 | 64 | 103 | x | n | x | 100 | Full FLuc ctr=50
O=S(=O)(c1ccc2c(c1)CCN2)N1CCOCC1 | n | x | x | n | x | x | x
SMILES | Mdm2-MdmX inh | T cruzi inh | CSC inhib | Beta apoptosis | SKKanGAS inh | L major viab | Mdm2-MdmX conf | others
Oc1ccc(/C=N/N=C/c2ccc(O)cc2)cc1 | n | n | n | n | n | n | x
O=C(OCc1ccc(Br)cc1)c1cnc(Cl)c(Cl)c1 | 68.6 | n | x | n | n | x | 48.1 | Full FLuc ctr=95.7
O=C(Cn1nc(-c2ccccc2)ccc1=O)Nc1ccc(NC(=O)c2ccccn2)cc1 | 83 | n | n | n | n | n | n
COc1ccc(/C=N/NC(=O)c2cccc([N+](=O)[O-])c2)c2ccccc12 | 86 | n | n | n | n | x | n
Cc1nc(SCc2nc3ccc(Br)cc3[nH]2)c2oc3ccccc3c2n1 | n | x | x | n | x | x | x
Cc1ccc(NC(=O)c2ccccc2NS(=O)(=O)c2ccc(F)cc2)cc1S(=O)(=O)N1CCCCC1 | 89 | n | n | n | 60 | n | 91 | Full FLuc ctr=n
C=CC(=O)Nc1sc2c(c1C(N)=O)CCCC2 | 53 | n | n | n | n | x | n
CN1C(=O)C(O)(CC(=O)c2ccccc2O)c2cc(Br)ccc21 (centres undefined) | n | n | n | x | n | n | x
Cc1onc(-c2c(F)cccc2Cl)c1C(=O)N1CCCCC1 | n | n | n | n | n | x | x
O=C(Cn1cnc2c(OCc3ccccc3)ncnc21)N[C@H](CO)Cc1cc2ccccc2[nH]1 | 51 | x | x | n | x | x | n
c1ccc(NC2=Nc3cccc4cccc2c34)cc1 | n | n | n | n | n | n | x
O=C(Nc1nc2ccccc2s1)c1cc(-c2ccccc2)nn1-c1ccccc1 | 86 | n | n | 111 | n | 93 | 47 | Full FLuc ctr=110
Cc1ccc(-n2nc3c(N4CCC(C(=O)NCCc5cccs5)CC4)nnc(C)c3c2C)cc1 | 54.5 | n | n | n | n | x | n | Full FLuc ctr=89.2
N#Cc1ccc(C(c2nnnn2C2CCCC2)N2CCC(Cc3ccccc3)CC2)cc1 (centres undefined) | n | n | n | n | n | n | x
COc1ccccc1NC(=O)COC(=O)c1ccccc1OCC(=O)Nc1ccc(SC(F)F)cc1 | n | n | n | n | n | n | x
CCOc1cc(CNC2CCCC2)cc(Cl)c1OCc1ccc(F)cc1 | 58 | n | n | n | n | 100 | 44 | Full FLuc ctr=80
O=C(COc1ccc([N+](=O)[O-])cc1)Nc1cccc2nsnc12 | n | n | n | n | n | x | x
CCOC(=O)Cn1nc(C)cc1NC(=O)c1cccnc1 | n | n | n | n | n | n | x
O=C(Nc1ccc(S(=O)(=O)N2CCOCC2)cc1)c1cc(-c2cc(Cl)ccc2O)n[nH]1 | 87 | n | 94 | n | n | x | 79 | Full FLuc ctr=39
COC(=O)c1cc(=O)n(Cc2cccs2)c(=Nc2ccc(F)cc2)s1 | 50.3 | n | 121.0 | n | n | 97.6 | n
CCCCCCc1cc2cc(C(=O)OCC)c(=O)oc2cc1O | 64 | n | n | n | 56 | x | n
Cc1cnc(C(=O)N2CCCC(C(=O)c3ccc(Cl)cc3C)C2)cn1 (centres undefined) | n | n | n | n | n | n | x
Cc1oc2cc3oc(=O)c(CCC(=O)NCCN4CCOCC4)c(C)c3cc2c1C | n | n | n | n | n | x | x
CCN1CCN(c2ccc(S(=O)(=O)N3CCCCC3)cc2NC(=O)/C=C/c2cc(OC)ccc2OC)CC1 | 100 | n | n | n | n | x | 45 | Full FLuc ctr=63
CC(C)(C)c1ccc(C(O)CCCN2CCC(C(O)(c3ccccc3)c3ccccc3)CC2)cc1 (centres undefined) | 99 | n | n | u | n | 100 | 88 | Full FLuc ctr=42
COc1ccc(NC(=O)C#Cc2ccccc2)cc1OC | 57 | n | n | n | n | x | n
